In brackets after ≈: the same amount, converted by molar mass. Activity calls are given as the source filed them. No cut-off for these calls is given here.

Data set [1] in a line: Thermodynamic solubility in 0.001N HCl by HPLC analysis. Format: physicochemical. The conditions noted are these: for solubility thermodynamic: 0.001N HCl, read-out: Therm_solubility. The gist of the method: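 Thermodynamic solubility measured in 0.001 N HCl (pH 3), chosen to resemble acidic gastric fluid. Dissolved compound quantified by HPLC and reported in […].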
Data set [2] concerns the target T1, NPC intracellular cholesterol transporter 1 (Homo sapiens) (UniProt O15118).
T1 sequence (whole entry): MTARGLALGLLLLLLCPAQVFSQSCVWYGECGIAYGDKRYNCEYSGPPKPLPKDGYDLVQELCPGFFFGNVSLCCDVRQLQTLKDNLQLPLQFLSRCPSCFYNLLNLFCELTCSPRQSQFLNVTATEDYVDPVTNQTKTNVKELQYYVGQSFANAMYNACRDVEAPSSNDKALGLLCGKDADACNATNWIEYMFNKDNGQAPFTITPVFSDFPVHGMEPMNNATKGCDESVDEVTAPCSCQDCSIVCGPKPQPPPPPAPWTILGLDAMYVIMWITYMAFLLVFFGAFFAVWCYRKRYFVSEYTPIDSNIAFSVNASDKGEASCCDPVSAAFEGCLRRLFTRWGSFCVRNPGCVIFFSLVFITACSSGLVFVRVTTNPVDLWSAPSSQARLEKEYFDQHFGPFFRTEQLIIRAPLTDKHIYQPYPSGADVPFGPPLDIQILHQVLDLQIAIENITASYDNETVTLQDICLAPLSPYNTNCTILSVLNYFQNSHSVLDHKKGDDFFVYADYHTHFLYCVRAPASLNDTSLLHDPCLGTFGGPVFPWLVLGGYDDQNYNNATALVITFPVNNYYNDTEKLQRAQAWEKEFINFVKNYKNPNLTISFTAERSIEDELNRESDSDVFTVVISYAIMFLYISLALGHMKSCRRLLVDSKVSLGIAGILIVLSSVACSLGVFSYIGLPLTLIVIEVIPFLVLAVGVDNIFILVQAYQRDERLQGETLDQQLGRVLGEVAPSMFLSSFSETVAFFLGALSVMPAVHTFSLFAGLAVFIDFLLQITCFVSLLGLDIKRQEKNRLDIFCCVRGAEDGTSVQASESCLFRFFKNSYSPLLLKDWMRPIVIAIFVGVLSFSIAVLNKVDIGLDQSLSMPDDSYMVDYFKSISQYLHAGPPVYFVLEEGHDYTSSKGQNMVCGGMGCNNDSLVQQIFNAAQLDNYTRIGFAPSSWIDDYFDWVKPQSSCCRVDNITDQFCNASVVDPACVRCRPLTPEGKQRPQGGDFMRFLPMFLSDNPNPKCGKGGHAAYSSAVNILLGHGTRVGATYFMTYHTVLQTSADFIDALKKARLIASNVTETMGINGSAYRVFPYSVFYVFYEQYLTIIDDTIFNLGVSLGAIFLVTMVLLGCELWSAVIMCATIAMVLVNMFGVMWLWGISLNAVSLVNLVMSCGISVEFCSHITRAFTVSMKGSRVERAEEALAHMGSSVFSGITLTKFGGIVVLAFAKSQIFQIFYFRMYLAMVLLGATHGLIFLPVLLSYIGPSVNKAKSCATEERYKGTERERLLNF
As to the kind of experiment: Inhibition of NPC1 in HUVEC cells assessed as accumulation of cholesterol in perinuclear structure at 0.2 uM incubated for 24 hrs by filipin staining based confocal microscopy analysis. The data set is classed as cell-based. The gist of the method: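 Primary HUVECs incubated 24 h with 0.2 μM compound or DMSO. Intracellular cholesterol stained with filipin and imaged by confocal fluorescence microscopy, 25x objective.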

In data set [3] the test system is HUVEC. The experiment in a line: Effect on VEGFR2 localization in human HUVEC cells assessed as accumulation of VEGFR2 in perinuclear region at 2 uM by DAPI staining based confocal micrscopy. The data set is classed as functional, cell-based. The gist of the method:
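HUVECs treated with DMSO or 2 μM compound. Cells immunostained for VEGFR2 (green) and Golgi marker GM130 (red), nuclei counterstained with DAPI. Imaged by confocal microscopy, scoring perinuclear VEGFR2 and its colocalization with GM130.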

Data set [4] can be described thus: Inhibition of NPC1/VDAC1 in HUVEC cells assessed as reduction in cell proliferation pretreated for 24 hrs followed by [3H]thymidine incorporation by scintillation counter method. The data set is classed as cell-based. The conditions noted are these: Homo sapiens. The gist of the method: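 HUVEC proliferation read by [³H]-thymidine incorporation, giving IC50. Mean ± SD of three independent experiments, each run in triplicate.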
(In general: Dividing cells build labelled thymidine or BrdU into new DNA.)

For a further data set, the target named is Cytochrome P450 3A4 (Homo sapiens, UniProt P08684). As to the kind of experiment: Inhibition of CYP3A4 (unknown origin). The data set is classed as ADME.
Data set [5] deals with HUVEC. The experiment in a line: Inhibition of NPC1/VDAC1 in HUVEC cells assessed as inhibition of tube formation at 3 uM measured after 24 hrs by Calcein-AM staining based fluorescence microscopy analysis relative to control. The data set is classed as cell-based. The conditions noted are these: Homo sapiens. Put shortly:
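HUVECs seeded on Matrigel-coated wells and treated with DMSO or 3 μM compound for 24 h. Networks stained with Calcein-AM and imaged by fluorescence microscopy. Total tube length quantified from the images against DMSO control. Mean ± SD of three independent experiments.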

For data set [6], the target named is AMP-activated protein kinase, AMPK (Homo sapiens) (UniProt P54646+O43741+P54619+Q9UGJ0+Q9Y478+Q13131+Q9UGI9). The experiment in a line: Activation of AMPK in HUVEC cells assessed as phosphorylation of acetyl CoA carboxylase measured after 24 hrs by Western blot analysis. Format: cell-based. The gist of the method:
(§1)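 HUVECs exposed to test compound at 0.05, 0.25, 0.5, 1 or 2 μM, or DMSO vehicle, for 24 h. Lysates probed by western blot for VEGFR2, phospho- and total ACC, phospho- and total S6K, with β-actin as loading reference.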
In general terms: In western blotting, separated proteins are transferred to a membrane and probed.

For data set [7], the target named is Serine/threonine-protein kinase mTOR (Homo sapiens) (UniProt P42345). As to the kind of experiment: Inhibition of mTOR in HUVEC cells assessed as reduction in phosphorylation of p70S6K measured after 24 hrs by Western blot analysis. The data set is classed as cell-based. Put shortly:
as §1

The target in data set [8] is Vascular endothelial growth factor receptor 2 (Homo sapiens) (UniProt P35968). The experiment in a line: Inhibition of VEGFR2 glycosylation in HUVEC cells assessed as disappearance of VEGFR2 at 0.5 to 2 uM measured after 24 hrs by Western blot analysis. The data set is classed as cell-based. The gist of the method: as §1
Chain of Vascular endothelial growth factor receptor 2 (Homo sapiens) (P35968 whole entry): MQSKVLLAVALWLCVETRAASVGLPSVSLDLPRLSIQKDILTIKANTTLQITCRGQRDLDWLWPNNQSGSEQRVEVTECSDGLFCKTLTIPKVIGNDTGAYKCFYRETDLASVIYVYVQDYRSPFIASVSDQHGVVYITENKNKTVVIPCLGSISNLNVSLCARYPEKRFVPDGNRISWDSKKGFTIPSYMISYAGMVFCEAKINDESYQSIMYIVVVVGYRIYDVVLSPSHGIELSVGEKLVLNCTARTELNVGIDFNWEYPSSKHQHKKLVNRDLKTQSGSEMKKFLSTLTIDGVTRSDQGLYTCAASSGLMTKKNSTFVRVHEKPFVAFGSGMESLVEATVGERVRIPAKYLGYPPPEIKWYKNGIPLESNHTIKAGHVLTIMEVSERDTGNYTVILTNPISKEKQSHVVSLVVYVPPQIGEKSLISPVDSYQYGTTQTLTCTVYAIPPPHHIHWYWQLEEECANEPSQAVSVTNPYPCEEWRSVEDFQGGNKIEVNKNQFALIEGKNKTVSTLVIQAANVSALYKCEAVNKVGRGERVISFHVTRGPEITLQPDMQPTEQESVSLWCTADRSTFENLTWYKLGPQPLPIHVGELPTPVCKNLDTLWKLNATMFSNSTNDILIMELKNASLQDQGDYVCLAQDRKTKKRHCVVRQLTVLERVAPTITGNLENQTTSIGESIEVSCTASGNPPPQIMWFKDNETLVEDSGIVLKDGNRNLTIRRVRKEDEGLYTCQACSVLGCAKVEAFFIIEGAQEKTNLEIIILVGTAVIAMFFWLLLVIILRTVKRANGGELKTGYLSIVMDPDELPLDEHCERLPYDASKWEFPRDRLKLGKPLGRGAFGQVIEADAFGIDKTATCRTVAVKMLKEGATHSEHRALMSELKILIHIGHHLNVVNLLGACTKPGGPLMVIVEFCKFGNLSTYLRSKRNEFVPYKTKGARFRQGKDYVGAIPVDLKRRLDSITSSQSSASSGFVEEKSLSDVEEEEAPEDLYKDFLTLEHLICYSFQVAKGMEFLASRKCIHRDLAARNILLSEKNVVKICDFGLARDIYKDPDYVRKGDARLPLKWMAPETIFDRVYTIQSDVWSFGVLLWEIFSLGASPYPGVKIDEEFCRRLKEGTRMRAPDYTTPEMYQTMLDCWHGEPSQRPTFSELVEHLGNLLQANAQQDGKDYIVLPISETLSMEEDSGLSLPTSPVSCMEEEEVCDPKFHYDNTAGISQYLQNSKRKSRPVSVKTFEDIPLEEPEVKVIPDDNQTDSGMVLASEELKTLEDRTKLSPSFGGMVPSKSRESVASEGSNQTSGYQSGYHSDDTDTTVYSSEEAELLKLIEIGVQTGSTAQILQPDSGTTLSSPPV

Chain of Cytochrome P450 3A4 (P08684 whole entry): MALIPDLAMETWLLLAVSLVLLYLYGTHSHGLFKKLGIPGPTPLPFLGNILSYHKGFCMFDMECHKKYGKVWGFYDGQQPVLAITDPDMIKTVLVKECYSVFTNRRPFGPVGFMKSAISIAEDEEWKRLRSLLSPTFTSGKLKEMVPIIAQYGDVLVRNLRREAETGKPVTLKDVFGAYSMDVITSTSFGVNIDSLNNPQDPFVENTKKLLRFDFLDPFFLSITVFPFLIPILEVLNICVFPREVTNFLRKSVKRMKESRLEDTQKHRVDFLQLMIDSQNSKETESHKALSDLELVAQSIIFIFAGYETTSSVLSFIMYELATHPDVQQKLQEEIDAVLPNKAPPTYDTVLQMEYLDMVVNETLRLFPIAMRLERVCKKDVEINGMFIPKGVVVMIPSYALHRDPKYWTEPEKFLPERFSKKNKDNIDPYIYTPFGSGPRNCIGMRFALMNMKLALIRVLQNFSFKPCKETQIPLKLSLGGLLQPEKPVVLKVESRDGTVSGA

For `CCC(C)n1ncn(-c2ccc(N3CCN(c4ccc(OCC5COC(Cn6cncn6)(c6ccc(Cl)cc6Cl)O5)cc4)CC3)cc2)c1=O` (configuration not stated) [ITRACONAZOLE], the Therm_solubility in data set [1] (buffer) amounted to 0.0101 µg/mL. Besides, in data set [2], the inhibition (usually the change of the read-out against control, counted positive when it falls) is “Active”. In the data set with HUVEC [3], the result was Active.
As to `CCC(C)n1ncn(-c2ccc(N3CCN(c4ccc(OC[C@@H]5CO[C@@](Cn6cncn6)(c6ccc(Cl)cc6Cl)O5)nc4)CC3)c(F)c2)c1=O` (some centres not stated), the IC50 (as a rule, the midpoint of a concentration-inhibition curve) in [4] is 446 nM. Moreover, the solubility thermodynamic in data set [1] came to 0.255 µg/mL (≈ 0.352 µM).
For the compound `CCC(C)n1ncn(-c2ccc(N3CCN(c4ccc(OC[C@@H]5CO[C@@](Cn6ccnc6)(c6ccc(Cl)cc6Cl)O5)cn4)CC3)c(F)c2)c1=O` (some centres not stated), the IC50 in [4] stood at 68 nM. Moreover, in data set [1], the solubility thermodynamic was 125 µg/mL (≈ 173 µM).
For `CCC(C)n1ncn(-c2ccc(N3CCN(c4ccc(OC[C@@H]5CO[C@@](Cn6cnnn6)(c6ccc(Cl)cc6Cl)O5)cn4)CC3)cc2)c1=O` (some centres not stated), the IC50 in [4] was 77.1 nM; against Cytochrome P450 3A4, above 90000 nM. In addition, the solubility thermodynamic in data set [1] turned out to be 0.951 µg/mL (≈ 1.34 µM). The inhibition is 70% with HUVEC [5] and “Dose-dependent effect” in [7]. Also, the inhibition result in data set [2] and in data set [8] was “Active” in each case. Also, in data set [6], the Activity entry is “Dose-dependent effect”. The outcome with HUVEC [3] was Active.
Take `CCC(C)n1ncn(-c2ccc(N3CCN(c4ccc(OC[C@@H]5CO[C@@](Cn6cnnn6)(c6ccc(Cl)cc6Cl)O5)cc4)CC3)c(F)c2)c1=O` (some centres not stated): the IC50 was 153 nM in [4] and above 90000 nM against Cytochrome P450 3A4. The solubility thermodynamic in data set [1] came out at 0.0528 µg/mL (≈ 0.0729 µM). The inhibition result in data set [2] is “Active”.
On to `CCC(C)n1ncn(-c2ccc(N3CCN(c4ccc(OC[C@@H]5CO[C@@](Cn6cncn6)(c6ccc(Cl)cc6Cl)O5)cc4)CC3)cn2)c1=O` (some centres not stated), for which, in [4], the IC50 amounted to 188 nM. Also, in [1], the solubility thermodynamic is 0.496 µg/mL (≈ 0.703 µM).
As for `CCC(C)n1ncn(-c2ccc(N3CCN(c4ccc(OC[C@@H]5CO[C@@](Cn6cncn6)(c6ccc(Cl)cc6Cl)O5)cc4)CC3)nc2)c1=O` (some centres not stated), the IC50 in data set [4] is 222 nM. Further, the solubility thermodynamic in [1] turned out to be 0.0539 µg/mL (≈ 0.0763 µM).
Taken in the same sequence, the figures for `CCC(C)n1ncn(-c2ccc(N3CCN(c4ccc(OC[C@@H]5CO[C@@](Cn6cncn6)(c6ccc(Cl)cc6Cl)O5)cc4)CC3)c(F)c2)c1=O` (some centres not stated) were 128 nM and 0.0291 µg/mL (≈ 0.0402 µM).
Regarding `CCC(C)n1ncn(-c2ccc(N3CCN(c4ccc(OC[C@@H]5CO[C@@](Cn6ccnc6)(c6ccc(Cl)cc6Cl)O5)cc4)CC3)c(F)c2)c1=O` (some centres not stated), in data set [4], the IC50 was 70.1 nM. For the same compound, the solubility thermodynamic in data set [1] is 17.2 µg/mL (≈ 23.7 µM).
For `CCC(C)n1ncn(-c2ccc(N3CCN(c4ccc(OC[C@@H]5CO[C@@](Cn6cncn6)(c6ccc(Cl)cc6Cl)O5)cn4)CC3)c(F)c2)c1=O` (some centres not stated), in that order: 173 nM and 0.848 µg/mL (≈ 1.17 µM).
Taken in the same sequence, the figures for `CCC(C)n1ncn(-c2ccc(N3CCN(c4ccc(OC[C@@H]5CO[C@@](Cn6ccnc6)(c6ccc(Cl)cc6Cl)O5)cc4)CC3)cn2)c1=O` (some centres not stated) were 636 nM and 41.3 µg/mL (≈ 58.6 µM).
For `CCC(C)n1ncn(-c2ccc(N3CCN(c4ccc(OC[C@@H]5CO[C@@](Cn6ccnc6)(c6ccc(Cl)cc6Cl)O5)nc4)CC3)cc2)c1=O` (some centres not stated), in that order: 468 nM and 6.48 µg/mL (≈ 9.19 µM).
With `CCC(C)n1ncn(-c2ccc(N3CCN(c4ccc(OC[C@@H]5CO[C@@](Cn6cncn6)(c6ccc(Cl)cc6Cl)O5)nc4)CC3)cc2)c1=O` (some centres not stated), the IC50 in data set [4] is 687 nM. Also, in data set [1], the solubility thermodynamic is 0.116 µg/mL (≈ 0.164 µM).
As to `CCC(C)n1ncn(-c2ccc(N3CCN(c4ccc(OC[C@@H]5CO[C@@](Cn6ccnc6)(c6ccc(Cl)cc6Cl)O5)cn4)CC3)cc2)c1=O` (some centres not stated), in data set [4], the IC50 turned out to be 69.1 nM. The solubility thermodynamic in data set [1] came to 2.94 µg/mL (≈ 4.16 µM).
In the case of `CCC(C)n1ncn(-c2ccc(N3CCN(c4ccc(OC[C@@H]5CO[C@@](Cn6cnnn6)(c6ccc(Cl)cc6Cl)O5)cc4)CC3)cc2)c1=O` (some centres not stated), the solubility thermodynamic in data set [1] turned out to be 0.321 µg/mL (≈ 0.455 µM). In [2], the inhibition result was “Active”.
Take `CCC(C)n1ncn(-c2ccc(N3CCN(c4ccc(OC[C@@H]5CO[C@@](Cn6ccnc6)(c6ccc(Cl)cc6Cl)O5)cc4)CC3)nc2)c1=O` (some centres not stated): in [4], the concentration for half-maximal inhibition (IC50) was determined as 98.5 nM. Also, the solubility thermodynamic in [1] was found to be 7.99 µg/mL (≈ 11.3 µM).
Turning to `CCC(C)n1ncn(-c2ccc(N3CCN(c4ccc(OC[C@@H]5CO[C@@](Cn6cnnn6)(c6ccc(Cl)cc6Cl)O5)cn4)CC3)c(F)c2)c1=O` (some centres not stated), in data set [4], the IC50 is 108 nM. Also, the solubility thermodynamic in data set [1] was 0.708 µg/mL (≈ 0.975 µM). For the same compound, the inhibition result in data set [2] is “Active”.
As to `CCC(C)n1ncn(-c2ccc(N3CCN(c4ccc(OC[C@@H]5CO[C@@](Cn6cncn6)(c6ccc(Cl)cc6Cl)O5)cn4)CC3)cc2)c1=O` (some centres not stated), the IC50 in [4] turned out to be 380 nM. For the same compound, the solubility thermodynamic in data set [1] worked out at 0.114 µg/mL (≈ 0.161 µM).

Source of the values: ChEMBL document CHEMBL4616691 (ACS Med Chem Lett, 2020).
